Experimental data of several laboratories.
Lines come from different studies, so protocols differ.
PIK3CG: Phosphatidylinositol 4,5-bisphosphate 3-kinase catalytic subunit gamma isoform (PIK3CG, Homo sapiens, UniProt P48736)
ADRA2B: Alpha-2B adrenergic receptor (ADRA2B, Homo sapiens, UniProt P18089)

Compound	target	test	endpoint	result
Cc1cccc(N=C2C(=O)N(Cc3ccccc3)c3ccccc32)c1	PIK3CG	enzyme activity, inhibitor, ADP detection	IC50	0.45 nM
Cn1ccc(-c2ccc(-c3cc(C(=O)O)cc4cc(-c5ccc(C(F)(F)F)cc5)ccc34)cc2)n1	Sigma intracellular receptor 2 (TMEM97, Homo sapiens, UniProt Q5BJF2)	cell-free assay, radioligand	Ki	1900 nM
CN1CCc2nc(NC(=O)C3=NN(c4ccc(F)cc4)C(C(N)=O)C3)sc2C1 (centres unmarked)	DDB1- and CUL4-associated factor 7 (Homo sapiens, UniProt P61962)	binding, SPR	Kd	> 71000 nM
NC(=O)C1=CN([C@@H]2O[C@H](COP(=O)(O)OP(=O)(O)OC[C@H]3O[C@@H](n4cnc5c(N)ncnc54)[C@H](OP(=O)(O)O)[C@@H]3O)[C@@H](O)[C@H]2O)C=CC1	MECR (Homo sapiens, UniProt Q9BV79)	binding, ITC	Kd	956 nM
Cc1cc(Oc2ncccc2CN2CCN(c3ccc(Cl)cc3)CC2)ccc1-c1c(C)c(=O)[nH]c(=O)n1C	ADRA2B	ligand displacement, radioligand	Ki	338 nM
CCC(C(=O)N1C(=O)C(=Nc2ccc(Cl)cc2Br)c2ccccc21)c1ccccc1 (centres unmarked)	PIK3CG	enzyme activity, inhibitor, ADP detection	IC50	28.3 nM
NC(=O)C1CN(C(=O)CCl)c2ccccc2O1 (centres unmarked)	Creatine kinase U-type, mitochondrial (CKMT1A, Homo sapiens, UniProt P12532)	binding, MST	Kd	13000 nM
Cc1ccc(CN2C(=O)C(=Nc3cccc(C)c3)c3ccccc32)cc1	PIK3CG	enzyme activity, inhibitor, ADP detection	IC50	0.98 nM
Cc1cc(Oc2ncccc2CN2CCN(c3ccc(Br)cc3)CC2)ccc1-c1c(C)c(=O)[nH]c(=O)n1C	ADRA2B	ligand displacement, radioligand	Ki	125 nM
Cc1ccc(CN2C(=O)C(=Nc3c(C(C)C)cccc3C(C)C)c3ccccc32)cc1	PIK3CG	enzyme activity, inhibitor, ADP detection	IC50	18.6 nM
Cc1cc(Oc2ncccc2CN2CCN(C(c3ccccc3)c3ccccc3)CC2)ccc1-c1c(C)c(=O)[nH]c(=O)n1C	ADRA2B	ligand displacement, radioligand	Ki	172 nM
CC(C)C[C@H](NC(=O)[C@H](CC(C)C)NC(=O)[C@H](Cc1c[nH]c2ccccc12)NC(=O)[C@H](CCC(N)=O)NC(=O)[C@@H](NC(=O)[C@H](Cc1ccccc1)NC(=O)[C@H](CC(=O)O)NC(=O)[C@H](CCC(N)=O)NC(=O)[C@H](C)NC(=O)[C@H](C)NC(=O)[C@H](CCCNC(=N)N)NC(=O)[C@H](CCC(=O)O)NC(=O)[C@H](CC(=O)O)NC(=O)[C@H](CC(C)C)NC(=O)[C@H](Cc1ccc(O)cc1)NC(=O)[C@H](CCCCN)NC(=O)[C@H](CO)NC(=O)[C@H](Cc1ccc(O)cc1)NC(=O)[C@H](CC(=O)O)NC(=O)[C@H](CO)NC(=O)[C@@H](NC(=O)[C@H](Cc1ccccc1)NC(=O)[C@@H](NC(=O)CNC(=O)[C@H](CCC(N)=O)NC(=O)C(C)(C)NC(=O)[C@@H](N)Cc1c[nH]cn1)[C@@H](C)O)[C@@H](C)O)C(C)C)C(=O)N[C@@H](CC(=O)O)C(=O)NCC(=O)NCC(=O)N1CCC[C@H]1C(=O)N[C@@H](CO)C(=O)N[C@@H](CC(C)C)C(=O)N[C@@H](CCCNC(=N)N)C(=O)N[C@@H](Cc1c[nH]cn1)C(=O)N[C@@H](Cc1ccc(O)cc1)C(=O)N[C@@H](CC(C)C)C(=O)N[C@@H](CC(N)=O)C(=O)N[C@@H](CC(C)C)C(=O)N[C@H](C(=O)N[C@H](C(=O)N[C@@H](CCCNC(=N)N)C(=O)N[C@@H](CCC(N)=O)C(=O)N[C@@H](CCCNC(=N)N)C(=O)N[C@@H](Cc1ccc(O)cc1)C(N)=O)[C@@H](C)O)C(C)C	Glucagon receptor (GCGR, Homo sapiens, UniProt P47871)	reporter gene, agonist, luciferase	EC50	0.12 nM
Cc1cc(Oc2ncccc2CN2CCN(c3cccc(Cl)c3Cl)CC2)ccc1-c1c(C)c(=O)[nH]c(=O)n1C	ADRA2B	ligand displacement, radioligand	Ki	113 nM
N#Cc1ccc2c(CN3CCOCC3)cc(-c3ccc([C@@H]4CCC(=O)N4)cc3)nc2c1	Advanced glycosylation end product-specific receptor (AGER, Homo sapiens, UniProt Q15109)	binding, fluorescence	Kd	1 nM
